The nature of data set [1]: Oral bioavailability in Sprague-Dawley rat at 10 mg/kg, po. The conditions noted are these: in vivo. It is filed as ADME, organism-based. An outline of the steps: (§1)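 Rat single-dose PK, n = 3, with oral dosing at 10 mg/kg and intravenous dosing at 2.5 or 5 mg/kg.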
Data set [2] in a line: Half life in Sprague-Dawley rat at 5 mg/kg, iv. It is filed as ADME, organism-based. The conditions noted are these: in vivo. On the set-up: dose 5 mg/kg, route intravenous. An outline of the steps: as §1
Data set [3] is described as follows: Half life in Sprague-Dawley rat at 10 mg/kg, po. It is filed as ADME, organism-based. Set-up: dose 10 mg/kg, route oral. The conditions noted are these: in vivo. In outline:
as §1

The target of data set [4] is T1, Leukotriene B4 receptor 1 (Homo sapiens, UniProt Q15722). The data set can be described thus: Antagonist activity at BLT1 receptor expressed in human HL60 cells assessed as inhibition of LTB4-stimulated calcium flux after 30 mins. It is filed as functional, cell-based, HL-60. Conditions: read-out: IC50. In outline: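 HL-60 cells grown in RPMI-1640 with 20% FBS were plated at 2.0 × 10^5 cells/ml with 1 μM retinoic acid. They were dye-loaded in HBSS/20 mM HEPES/5 mM probenecid (0.05% BSA in the replacement buffer) for 1 h at 37 C. Compound (5 × 10^-11 to 3 × 10^-6 M final) was added for 30 min at room temperature, then 0.5 μM LTB4. Fluorescence was read every 1.5 s for 100 s and peak increase scored as % inhibition versus DMSO control.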
T1 sequence (Q15722 whole entry): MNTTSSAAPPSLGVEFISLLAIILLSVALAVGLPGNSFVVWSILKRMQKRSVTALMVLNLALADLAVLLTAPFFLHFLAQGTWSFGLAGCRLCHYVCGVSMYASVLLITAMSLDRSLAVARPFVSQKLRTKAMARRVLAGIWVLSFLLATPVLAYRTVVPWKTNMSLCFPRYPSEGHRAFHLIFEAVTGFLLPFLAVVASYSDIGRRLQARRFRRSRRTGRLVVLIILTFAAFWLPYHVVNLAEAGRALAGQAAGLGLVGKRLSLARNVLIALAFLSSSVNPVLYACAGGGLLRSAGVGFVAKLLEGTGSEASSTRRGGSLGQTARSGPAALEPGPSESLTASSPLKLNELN
For orientation: Calcium flux is commonly read through the fluorescence of an indicator in the cells.

Data set [5] relates to Rattus norvegicus. The data set can be described thus: Toxicity in rat assessed as alkaline phosphatase level at 400 mg/kg, po qd treated for 14 days. It is filed as organism-based. Set-up: dose 400 mg/kg, route oral. The conditions noted are these: in vivo, 336 h. In outline: (§2)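 Male Han-Wistar rats (200-230 g), n = 4 per group, were given 40 or 400 (mg/kg)/day orally for 14 days in 2% Klucel LF/0.1% Tween-80 versus vehicle. Body weight was recorded at pretreatment and on days 1, 8 and 14, and food intake weekly. Clinical chemistry was sampled on day 5 and at necropsy. Organs were formalin-fixed and H&E stained. Data are given as mean ± SD and analysed by Bartlett's test.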

The subject of a further data set is Cavia porcellus. As to the kind of experiment: Antiinflammatory activity against LTB4-evoked eosinophilic pulmonary inflammation in Hartley guinea pig at 10 mg/kg, po after 1 hr treated before LTB4 challenge. It is filed as functional, organism-based. Set-up: dose 10 mg/kg. An outline of the steps: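 Male Hartley guinea pigs (250-350 g) were dosed orally with 10 mg/kg in 2% Klucel LF/0.1% Tween-80. One hour later they were exposed to 10 μg/mL LTB4 aerosol for 20 min. BAL (3 × 5 mL HBSS) was done 2 h after challenge under pentobarbital. Cells were counted, and differentials of at least 300 cells were taken on Wright-stained cytospins. Analysis by two-way ANOVA/Bonferroni; 4-20 animals per group.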

The subject of data set [6] is Rattus norvegicus. As to the kind of experiment: Hepatotoxicity in rat assessed as increase in ALT level at 40 mg/kg, po qd after 5 days. It is filed as toxicity, organism-based. Set-up: dose 40 mg/kg, route oral. The conditions noted are these: in vivo, 120 h. An outline of the steps:
as §2

Data set [7] can be described thus: Cmax in Sprague-Dawley rat at 10 mg/kg, po. It is filed as ADME, organism-based. Conditions: in vivo. On the set-up: dose 10 mg/kg, route oral. An outline of the steps:
as §1

Data set [8] is described as follows: Tmax in Sprague-Dawley rat at 10 mg/kg, po. On the set-up: dose 10 mg/kg, route oral. The conditions noted are these: in vivo. Format: ADME, organism-based. In outline: as §1
In the next data set the target is Cytochrome P450 2C9 (Homo sapiens, UniProt P11712). The data set can be described thus: Inhibition of CYP2C9 fluorescence method. It is filed as ADME.
Sequence of Cytochrome P450 2C9 (P11712 whole entry): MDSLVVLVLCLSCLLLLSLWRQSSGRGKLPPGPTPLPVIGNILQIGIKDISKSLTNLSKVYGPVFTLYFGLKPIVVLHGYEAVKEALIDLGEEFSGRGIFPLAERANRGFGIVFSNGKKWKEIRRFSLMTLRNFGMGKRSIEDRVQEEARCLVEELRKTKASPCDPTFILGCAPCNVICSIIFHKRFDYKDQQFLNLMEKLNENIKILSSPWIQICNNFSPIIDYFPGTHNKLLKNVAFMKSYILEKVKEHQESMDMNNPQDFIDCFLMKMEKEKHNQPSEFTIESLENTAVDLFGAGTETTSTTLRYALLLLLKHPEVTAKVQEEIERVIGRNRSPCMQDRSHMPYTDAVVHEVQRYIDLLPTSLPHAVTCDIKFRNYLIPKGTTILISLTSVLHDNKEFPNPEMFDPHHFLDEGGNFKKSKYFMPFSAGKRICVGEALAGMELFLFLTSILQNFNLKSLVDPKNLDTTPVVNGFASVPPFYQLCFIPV
In data set [9] the test system is Rattus norvegicus. The data set can be described thus: Hepatotoxicity in rat assessed as increase in ALT level at 400 mg/kg, po qd treated for 14 days measured after 5 days relative to control. The conditions noted are these: in vivo, 120 h.
Another data set concerns the target Cytochrome P450 2C19 (Homo sapiens, UniProt P33261). The data set can be described thus: Inhibition of CYP2C19 fluorescence method. Format: ADME. In outline:
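Cytochrome P450 high-throughput panel (1A2, 2D6, 2C9, 2C19, 3A4) using fluorogenic substrates; IC50 reported.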

The next data set concerns Cynomolgus monkey. As to the kind of experiment: Antiinflammatory activity against ascaris suum antigen-evoked increase in neutrophils at bronchoalveolar lavage in cynomolgus monkey at 10 mg/kg, po after 1 hr treated before LTB4 challenge. Format: functional, organism-based. On the set-up: dose 10 mg/kg. Conditions: Macaca fascicularis, in the assay text read “before Ascaris suum antigen challenge” for “before LTB4 challenge”. An outline of the steps:
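Male cynomolgus monkeys (4-10 kg) naturally hypersensitive to Ascaris suum had baseline BAL 24 h before challenge. They were dosed orally with 10 mg/kg in 15% Labrasol in PEG. One hour later, under ketamine/xylazine, they received antigen aerosol for 90 s by endotracheal tube. BAL neutrophil percentage came from 300-cell LeukoStat differentials, with hemocytometer totals. Analysis by two-way ANOVA/Bonferroni; 3-21 animals per group.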

A short description of data set [10]: Volume of distribution at steady state in Sprague-Dawley rat at 5 mg/kg, iv. Conditions: in vivo, read-out: Vdss. Set-up: dose 5 mg/kg, route intravenous. It is filed as ADME, organism-based. In outline: as §1
The subject of a further data set is Neutrophil. As to the kind of experiment: Inhibition of LTB4-stimulated human neutrophils migration after 30 mins by using CyQuant GR fluorescent dye. Format: functional, cell-based. The conditions noted are these: Homo sapiens, Neutrophil, 0.5 h; read-out: IC50. In outline:
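Human blood neutrophils (95-97% pure, isolated over Lympholyte-poly) at 5 × 10^6 cells/mL were preincubated with compound (3 × 10^-12 to 1 × 10^-6 M final) for 30 min at 37 C. Migration toward 100 ng/mL LTB4 across a polycarbonate membrane ran 90 min at 37 C. Migrated cells were lysed with CyQuant GR and read at 480/520 nm. IC50 was taken from a sigmoidal fit of % inhibition.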

Data set [11] deals with Rattus norvegicus. As to the kind of experiment: Toxicity in rat assessed as aspartate aminotransferase level at 400 mg/kg, po qd treated for 14 days. It is filed as organism-based. On the set-up: dose 400 mg/kg, route oral. Conditions: in vivo, 336 h. In outline: as §2
Data set [12] can be described thus: Clearance in Sprague-Dawley rat at 5 mg/kg, iv. It is filed as ADME, organism-based. Set-up: dose 5 mg/kg, route intravenous. Conditions: in vivo. An outline of the steps:
as §1

The subject of data set [13] is Rattus norvegicus. As to the kind of experiment: Toxicity in rat assessed as effect on body weight at 400 mg/kg, po qd treated for 14 days. It is filed as organism-based. On the set-up: dose 400 mg/kg, route oral. Conditions: in vivo, 336 h. In outline: as §2
In data set [14] the test system is Rattus norvegicus. The data set can be described thus: Toxicity in rat assessed as aspartate aminotransferase level at 40 mg/kg, po qd treated for 14 days. It is filed as organism-based. On the set-up: dose 40 mg/kg, route oral. Conditions: in vivo, 336 h. In outline: as §2
Data set [15] concerns the target T1, Leukotriene B4 receptor 1. The data set can be described thus: Antagonist activity at FLAG-tagged human BLT1 receptor expressed in HEK293 cells assessed as inhibition of LTB4-stimulated calcium mobilization preincubated for 10 mins before LTB4 challenge. It is filed as functional, cell-based.
Another data set deals with Cytochrome P450 3A4 (Homo sapiens, UniProt P08684). As to the kind of experiment: Inhibition of CYP3A4 fluorescence method. Format: ADME. An outline of the steps: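 High-throughput CYP panel covering 1A2, 2D6, 2C9, 2C19 and 3A4, using fluorogenic substrates. IC50 was determined in μM.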
Sequence of Cytochrome P450 3A4 (P08684 whole entry): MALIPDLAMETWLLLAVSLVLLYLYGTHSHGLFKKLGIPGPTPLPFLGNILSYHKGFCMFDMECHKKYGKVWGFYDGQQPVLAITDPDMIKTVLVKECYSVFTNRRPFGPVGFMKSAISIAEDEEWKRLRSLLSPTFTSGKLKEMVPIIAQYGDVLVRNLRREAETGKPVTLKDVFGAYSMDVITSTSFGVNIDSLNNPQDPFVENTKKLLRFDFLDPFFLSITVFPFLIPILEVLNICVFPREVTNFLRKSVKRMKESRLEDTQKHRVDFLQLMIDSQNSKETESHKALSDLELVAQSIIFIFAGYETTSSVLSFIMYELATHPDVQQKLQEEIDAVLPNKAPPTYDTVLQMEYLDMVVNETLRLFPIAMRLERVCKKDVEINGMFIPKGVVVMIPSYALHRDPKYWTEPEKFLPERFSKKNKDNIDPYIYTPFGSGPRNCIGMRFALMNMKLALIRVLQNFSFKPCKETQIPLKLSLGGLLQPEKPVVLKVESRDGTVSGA
The subject of data set [16] is Rattus norvegicus. The data set can be described thus: Hepatotoxicity in po dosed rat assessed as increase in total bilirubin level treated for 14 days measured. Format: toxicity, organism-based. Conditions: in vivo, 336 h.
Data set [17] has as its system Rattus norvegicus. As to the kind of experiment: Hepatotoxicity in rat assessed as increase in ALT level at 400 mg/kg, po qd treated after 5 days. Set-up: dose 400 mg/kg, route oral. The conditions noted are these: in vivo, 120 h. It is filed as toxicity, organism-based. In outline: as §2

The source made the active and inactive calls. No cut-off for these calls is given here.

For orientation: bioavailability means the share of a dose that reaches the circulation, judged against a reference dose that is usually intravenous. Usually half-life stands for how long it takes for the measured level to halve. Broadly, the IC50 is the point on the concentration scale where inhibition reaches its midpoint. What is called Cmax is the maximum level reached in the sampled fluid or tissue. Broadly, the Tmax is the time from dosing to the highest level. What is called clearance is the volume of plasma or blood freed of the substance per unit of time.

Sequence of Cytochrome P450 2C19 (P33261 whole entry): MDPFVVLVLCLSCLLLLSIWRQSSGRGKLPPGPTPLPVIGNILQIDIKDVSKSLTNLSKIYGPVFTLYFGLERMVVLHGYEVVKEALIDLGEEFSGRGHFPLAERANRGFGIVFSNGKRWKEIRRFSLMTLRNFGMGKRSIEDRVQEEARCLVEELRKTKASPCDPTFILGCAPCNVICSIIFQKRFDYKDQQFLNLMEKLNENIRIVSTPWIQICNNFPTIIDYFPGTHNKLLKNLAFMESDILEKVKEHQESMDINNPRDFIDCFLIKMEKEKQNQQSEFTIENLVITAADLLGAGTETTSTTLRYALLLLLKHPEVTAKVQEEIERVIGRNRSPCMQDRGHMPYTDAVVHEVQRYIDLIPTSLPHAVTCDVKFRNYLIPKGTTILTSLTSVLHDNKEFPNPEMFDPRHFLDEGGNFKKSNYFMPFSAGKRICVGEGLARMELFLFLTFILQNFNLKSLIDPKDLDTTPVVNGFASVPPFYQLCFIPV

In data set [1], `O=C(O)CCCOc1cccc(CCCCCCOc2cc(-c3cccc(F)c3)cc(-c3ccc4c(c3)OCO4)c2)c1CCC(=O)O` came in with a bioavailability of 88%. Besides, the results for the half-life in [2] and in data set [3] were 144 min and 186 min, respectively. The IC50 in data set [4] was 1.19 nM; on Cytochrome P450 2C9 it was > 25 µM; against Cytochrome P450 2C19 it was > 7.5 µM; in the data set with Neutrophil, 3.68 nM; in [15], 129 nM; at Cytochrome P450 3A4, > 7.5 µM. Moreover, the Activity entry was “Non-toxic” in the data set on Rattus norvegicus [5]; 40 IU/L in the data set on Rattus norvegicus [6]; 53% with Rattus norvegicus [9]; “Non-toxic” with Rattus norvegicus [11]; “Non-toxic” in the data set on Rattus norvegicus [13]; “Non-toxic” in the data set with Rattus norvegicus [14]. Further, the Activity entry in the data set on Rattus norvegicus [16] is reported as “Toxic”; in the data set on Rattus norvegicus [17], 69 IU/L. For the same compound, the outcome with Cavia porcellus and with Cynomolgus monkey was Active. The same compound had a Cmax in data set [7] of 2.25 µM. In [8], the Tmax is 5 h. In addition, in data set [10], the Vd was determined as 0.98 L/kg. Also, the clearance in data set [12] stood at 11.6 mL/min/kg.
`O=C(O)CCCOc1cccc(CCCCCCOc2cc(-c3ccsc3)cc(-c3ccc4c(c3)OCO4)c2)c1CCC(=O)O`: the bioavailability in [1] was found to be 70%. The half-life was 126 min in data set [2] and 162 min in data set [3]. The IC50 in data set [4] was 0.44 nM; against Cytochrome P450 2C9, 3.9 µM; on Cytochrome P450 2C19, > 7.5 µM; with Neutrophil, 0.1 nM; in data set [15], 114 nM; on Cytochrome P450 3A4 it was > 7.5 µM. The Activity result in the data set on Rattus norvegicus [5] was “Non-toxic”; in the data set on Rattus norvegicus [6] it was 40 IU/L; in the data set with Rattus norvegicus [9] it was 29%; in the data set on Rattus norvegicus [11], “Non-toxic”; in the data set on Rattus norvegicus [13], “Non-toxic”; in the data set with Rattus norvegicus [14] it was “Non-toxic”. Besides, the Activity entry in the data set on Rattus norvegicus [16] is recorded as “Toxic”; with Rattus norvegicus [17], 58 IU/L. In addition, the outcome in the data set on Cavia porcellus and in the data set on Cynomolgus monkey was Active. Also, the maximum concentration (Cmax) in data set [7] was 6.21 µM. The Tmax in data set [8] is 3 h. Moreover, in data set [10], the Vd was 0.22 L/kg. The compound also showed a clearance in data set [12] of 5.47 mL/min/kg.

(Values after ChEMBL document CHEMBL1158546, “Discovery of novel and potent leukotriene B4 receptor antagonists. Part 1” (J Med Chem, 2010).)
